The text below walks through data of publication PMC7024744 (Journal of Pesticide Science, 2020).

One assay deals with B. cinerea. Nature of the assay: fungicidal activity in vitro, mycelium growth rate method. The format is cell-based. The note with it: Botrytis cinerea, read-out: Antifungal activity in vitro, inhibition, B. cinerea. Summed up:
(§1)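 Mycelium growth rate method. Test compounds were dissolved in acetone as a 100 mg/L stock and tested at 50 mg/L. Boscalid served as positive control and acetone as negative control. Plates were incubated at 25°C. Inhibition (%) was calculated from the average mycelial diameter (mm) with compound versus the negative-control diameter.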

In the next assay the test system is V. mali. Described as above. The class given is cell-based. Conditions: Cytospora mali, read-out: Antifungal activity in vitro, inhibition, V. mali. The procedure, abridged: as §1
A further assay concerns the target porcine SDH (Sus scrofa, UniProt A5GZW8+D0VWV4+Q007T0+Q0QF01). Nature of the assay: SDH enzymatic inhibition assay. The format is biochemical, swine. The procedure, abridged: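 Porcine SDH quantified by double-antibody sandwich ELISA. Plates were coated with purified porcine SDH antibody, then monoclonal antibody and HRP-labelled SDH antibody were added. After washing, TMB substrate was added, followed by acid. OD was read at 450 nm. SDH activity concentration was taken from a standard curve of standard-substance concentration against OD and corrected for sample dilution.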

Chain of porcine SDH (Q0QF01 43-664): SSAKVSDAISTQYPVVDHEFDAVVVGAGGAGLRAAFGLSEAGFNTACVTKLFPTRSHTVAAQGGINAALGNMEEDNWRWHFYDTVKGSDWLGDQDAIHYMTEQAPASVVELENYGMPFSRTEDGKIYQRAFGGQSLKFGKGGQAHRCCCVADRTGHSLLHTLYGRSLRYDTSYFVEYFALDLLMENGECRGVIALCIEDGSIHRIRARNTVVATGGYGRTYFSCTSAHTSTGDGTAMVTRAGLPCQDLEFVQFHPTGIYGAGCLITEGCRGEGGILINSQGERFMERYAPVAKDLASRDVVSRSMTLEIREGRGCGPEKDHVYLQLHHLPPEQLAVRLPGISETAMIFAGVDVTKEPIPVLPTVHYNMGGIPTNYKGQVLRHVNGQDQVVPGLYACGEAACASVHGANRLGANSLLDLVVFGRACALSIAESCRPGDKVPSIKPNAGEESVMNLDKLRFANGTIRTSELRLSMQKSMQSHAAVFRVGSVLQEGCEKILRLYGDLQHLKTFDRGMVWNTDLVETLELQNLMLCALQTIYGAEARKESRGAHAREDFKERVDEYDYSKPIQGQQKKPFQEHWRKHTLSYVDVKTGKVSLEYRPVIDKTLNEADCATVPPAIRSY
Chain of porcine SDH (Q007T0 29-280): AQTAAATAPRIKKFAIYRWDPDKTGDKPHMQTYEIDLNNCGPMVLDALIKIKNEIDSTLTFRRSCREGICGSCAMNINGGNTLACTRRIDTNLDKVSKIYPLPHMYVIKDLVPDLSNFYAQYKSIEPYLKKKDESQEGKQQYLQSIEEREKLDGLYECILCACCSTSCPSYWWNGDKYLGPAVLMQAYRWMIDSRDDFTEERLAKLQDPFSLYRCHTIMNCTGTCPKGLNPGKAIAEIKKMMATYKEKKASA
Chain of porcine SDH (D0VWV4 30-169): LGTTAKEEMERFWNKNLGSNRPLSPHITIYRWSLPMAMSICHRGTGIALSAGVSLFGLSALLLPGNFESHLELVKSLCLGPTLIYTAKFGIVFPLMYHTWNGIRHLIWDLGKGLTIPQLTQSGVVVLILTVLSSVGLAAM
Chain of porcine SDH (A5GZW8 37-159): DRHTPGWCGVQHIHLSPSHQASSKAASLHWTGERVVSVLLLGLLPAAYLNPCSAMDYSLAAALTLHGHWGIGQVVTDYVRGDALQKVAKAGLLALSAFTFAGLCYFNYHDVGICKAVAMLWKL

A word on the inhibition: it is the relative decrease from the control value, in per cent. Usually IC50 stands for the point on the concentration scale where inhibition reaches its midpoint. Read a low IC50 as inhibition by little substance. Turning to `O=C(Nc1ccccc1-c1ccc(Cl)cc1)c1cccnc1Cl` [Boscalid], the inhibition at 50 µg/mL in the assay on B. cinerea and in the assay on V. mali was 100% each time. On porcine SDH, this compound returned an IC50 of 1670 nM. The inhibition at 0.5 µM on porcine SDH (read-out: SDH enzymatic inhibition, Inhibition (%) 0.5 µM) worked out at 21.6%. Moreover, the inhibition at 1 µM on porcine SDH (read-out: SDH enzymatic inhibition, Inhibition (%) 1 µM) was 43.3%. The inhibition at 2 µM at porcine SDH (read-out: SDH enzymatic inhibition, Inhibition (%) 2 µM) worked out at 53.6%. Further, the inhibition at 8 µM at porcine SDH (read-out: SDH enzymatic inhibition, Inhibition (%) 8 µM) worked out at 81%.
